Our source for the AC50 values is PubChem BioAssay AID624010 (Broad Institute, 2012).

The test addresses Scavenger receptor class B member 1 (Mus musculus) (UniProt Q61009). The experiment in a line: inhibition of C384S mSR-BI lipid uptake – cell-based, C384S mutant, scintillation, dry powder, mechanism study for SR-BI HDL uptake inhibitor project, dose response (AID 624010). The settings on record: CHO ldlA C384S mSR-BI, [3H]CE-HDL uptake. The essentials:
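material = CHO cells without LDL receptor, expressing C384S mutant mouse SR-BI | buffer or medium = F12K medium, 0.5% BSA (fatty-acid-free), 0.5% DMSO | also added = [3H]CE-HDL | times = 1 h compound preincubation, then 2 h HDL uptake, 37 °C | technique = scintillation counting of [3H] label | benchmarks = unlabeled HDL excess (40-fold) and no-compound wells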

Sequence of Scavenger receptor class B member 1 (Mus musculus) (Q61009 whole entry C384S): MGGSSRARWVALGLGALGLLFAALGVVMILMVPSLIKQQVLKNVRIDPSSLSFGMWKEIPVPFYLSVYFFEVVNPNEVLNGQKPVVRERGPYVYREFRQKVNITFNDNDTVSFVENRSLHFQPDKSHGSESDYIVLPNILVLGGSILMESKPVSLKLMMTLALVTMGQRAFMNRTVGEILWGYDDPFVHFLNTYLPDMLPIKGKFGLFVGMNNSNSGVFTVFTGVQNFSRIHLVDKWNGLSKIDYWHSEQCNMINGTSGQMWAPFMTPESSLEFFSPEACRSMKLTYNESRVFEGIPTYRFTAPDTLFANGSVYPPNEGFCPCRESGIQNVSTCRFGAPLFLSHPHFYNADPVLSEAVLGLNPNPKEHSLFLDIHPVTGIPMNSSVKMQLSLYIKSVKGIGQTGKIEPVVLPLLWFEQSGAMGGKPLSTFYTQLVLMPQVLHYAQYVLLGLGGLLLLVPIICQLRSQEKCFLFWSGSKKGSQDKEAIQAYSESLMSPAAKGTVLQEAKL

`CC(C)NC(=O)Nc1ccc2c(c1)C(=O)N([C@H](C)CO)C[C@@H](C)[C@H](CN(C)S(=O)(=O)c1ccc(Cl)cc1)O2`: the half-maximal activity concentration (AC50) (in general, the concentration at which the activity in the assay is half-maximal) was 500 nM.
